Assay results from ChEMBL document CHEMBL4513216, “Probing the Open Global Health Chemical Diversity Library for Multistage-Active Starting Points for Next-Generation Antimalarials” (ACS Infect Dis, 2020).

Assay: Toxicity liver stage against HepG2, at 10uM
Assay type: cell-based
Set-up: test concentration 10 uM, cell line HepG2-A16-CD81EGFP
Settings: human, HepG2-A16-CD81EGFP cells; read-out: INHIBITION
Outline: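 Uninfected HepG2-A16-CD81EGFP cells, 3 × 10^3 per well, 1536-well, plated on prespotted compound at 10 μM final, parasite-free screening media added to match infected plates; puromycin 10 μM positive, DMSO 0.5% negative; run in parallel with 48 h PbLuc assay at 37 °C, 5% CO2; viability by CellTiter-Glo luminescence, normalized to controls.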

| SMILES | cytotoxicity at 10 µM [%] |
| --- | --- |
| Cc1ccc(NC(=O)c2cc(S(=O)(=O)N3CCCCC3)c[nH]2)cc1F | 1.26 |
| COCCN(CCOC)Cc1c(C)nc2ccccc2c1O | 2.08 |
| CC(C)(C)C(=O)NC[C@H]1Cn2c(-c3ccccc3)cnc2CO1 | -3.69 |
| CN1CCN(C(=O)c2cc3occc3n2Cc2ccccc2F)CC1 | 1.14 |
| Cc1n[nH]c2nc(-c3ccccc3O)cc(C(=O)O)c12 | -1.55 |
| COC(=O)c1ccc(C2SCC(=O)Nc3c2cnn3C2CCCC2)cc1 (configuration not stated) | 1.9 |
| Cc1cnc2n(c1=O)C(CC(=O)NCc1ccccc1Cl)CS2 (configuration not stated) | -7.86 |
| COc1ccc(C(=O)NCC(c2cccn2C)N2CCN(C)CC2)cc1 (configuration not stated) | 8.19 |
| O=C(O)c1ncccc1N1CCCCC1 | 4.19 |
| CC(C)N(C)[C@@H]1CCN(Cc2ccco2)[C@H]1Cc1ccccc1 | -7.92 |
| Cc1occc1C(=O)N1C[C@@H]2CN(S(C)(=O)=O)CCO[C@@H]2C1 | -2.63 |
| CN(C)C(=O)N1CCN(C)c2ncccc2C1 | -4.14 |
| Cc1c(C)n(CC(O)CN2CCC(O)CC2)c2c(Cl)cccc12 (configuration not stated) | -13.9 |
| Cc1noc([C@@H]2C[C@H]3OCC[C@H]3N(S(C)(=O)=O)C2)n1 | -9.67 |
| CC(C)CNC(=O)c1nn(C)c(NC(=O)Cc2ccccc2)c1F | -3.22 |
| CCn1cc(NC(=O)C(C)n2ncc(Cl)c2C)c(C(=O)OC)n1 (configuration not stated) | 7.19 |
| Cc1cc(O)n(-c2ccc3nnc(C)n3n2)n1 | 9.24 |
| CC(=O)N[C@H]1CCO[C@@H](c2cccc(NC(=O)c3cccc(F)c3)c2)C1 | 8.75 |
| CC(C)NC(=O)[C@@H]1CN(C(=O)C2CC2)C[C@]12Cc1ccccc1C(=O)N2 | 1.48 |
| Cc1nn(C)cc1-c1cc(C(=O)N2CCc3ncc(Cl)cc3C2)on1 | -4.96 |
| CC(C)N1CCCC1c1cc(CCO)[nH]n1 (configuration not stated) | 0.895 |
| Cc1ccc(S(=O)(=O)N[C@H](CO)C(C)C)cc1N(C)C | -5.53 |
| NC(=O)CNC(c1ccccc1)c1ccccc1 | -10.5 |

| SMILES | cytotoxicity at 10 µM [%] |
| --- | --- |
| Cc1cc(NC(=O)CNC2CCc3ncnn3C2)on1 (configuration not stated) | 6.47 |
| CNC(=O)N1CCOC(C)(c2cnn(C)c2)C1 (configuration not stated) | -0.717 |
| N#Cc1cccc(CN2CCCC2Cn2cncn2)c1 (configuration not stated) | 3.15 |
| Cc1nnc(N2CCc3cnc(C(C)C)nc3C2)c(C#N)c1C | -143 |
| CCCNC(=O)CCC(=O)Nc1cc2sc(C)nc2cc1OC | 4.55 |
| COC(=O)c1ccc(N(C(=O)c2ccncc2)C(C)C)c(C)c1 | 0.503 |
| Cc1noc(CCCC(=O)NCCc2cc3ccccc3[nH]2)n1 | 1.38 |
| COc1ccc(OC)c(CCC(=O)Nc2cc(C)n[nH]2)c1 | 7.3 |
| CC(NCc1ccccc1CN1CCCC1=O)c1ccc(C#N)cc1 (configuration not stated) | 3.09 |
| Cc1ccc(CN2CCOC(C)(c3cnn(C)c3)C2)cc1 (configuration not stated) | -4.16 |
| COC(=O)c1ccc(Cn2nc(C)cc2C)c(OC)c1 | 10.7 |
| N#Cc1ccc(SCCOCCO)c(Cl)c1 | 2.68 |
| CCOc1ccnc(N2CCN(CCOC)CC2)n1 | 4.49 |
| CN1CCN(CC(NCc2cccc(O)c2)c2ccccc2)CC1 (configuration not stated) | -3.89 |
| Cc1cc(C)n(-c2cncc(NCCC(=O)NC(C)C)n2)n1 | 1.06 |
| COCCS(=O)(=O)NC(=O)c1nnn(-c2ccc(F)cc2)c1C1CC1 | 0.188 |
| O=C(NCc1ccc(CN2CCCCC2)cc1)Nc1cccnc1 | 74.5 |
| COc1cc(C)nc(N2CCN(C(=O)CCc3ccncc3)CC2)n1 | -5 |
| COCCn1nc(C(=O)N(C)Cc2cccnc2)ccc1=O | -144 |
| COc1c(C2CCCN2C(=O)c2ccco2)c(C)nn1C (configuration not stated) | -1.68 |
| CCCN(C(=O)c1cnns1)C1CCCN(Cc2ccccc2)C1 (configuration not stated) | -4.35 |
| Cc1cc(N)nc(SC2CCN(c3ccccc3)C2=O)n1 (configuration not stated) | -0.572 |
| Cc1ccc2c(c1)CCCN2C(=O)c1cncc(Br)c1 | -8.79 |

| SMILES | cytotoxicity at 10 µM [%] |
| --- | --- |
| COC(=O)c1ccc(OCCn2cnc(C#N)n2)cc1 | -2.01 |
| CN1CCN(C)C(CNc2c(C#N)cnc3ccc(Cl)cc23)C1 (configuration not stated) | -4.58 |
| Cc1nc(S(=O)(=O)CCn2cccn2)n(C2CCCCC2)c1C | -5.58 |
| O=C(Cn1cc(-n2cccc2)cn1)NCC(F)(F)F | 16 |
| CC(NC1(CNC(=O)Cn2cccn2)CCOCC1)c1ccccc1 (configuration not stated) | -3.07 |
| OC(CN(Cc1ccccc1)Cc1ccncc1)c1cccs1 (configuration not stated) | -3.65 |
| COc1ccc(C(=O)NS(=O)(=O)c2cncc(Br)c2)cc1OC | 4.36 |
| CC(NC(=O)CCCOc1ccccc1Cl)c1ccncc1 (configuration not stated) | -13 |
| CC(=O)N1CCOC(Cc2cccc(C(F)(F)F)c2)C1 (configuration not stated) | -6.64 |
| Cn1nccc1C(=O)N1CCCC1c1ccc(C(=O)N2CCOCC2)s1 (configuration not stated) | -145 |
| CC(C)CN1CC2(CCN(C(=O)C(O)c3ccccc3Cl)CC2)CC1=O (configuration not stated) | 6.89 |
| COc1ccc(-c2cc(C3CCOC3)c(C#N)c(N)n2)cn1 (configuration not stated) | 10.2 |
| Cc1c(CNCCCOc2cccnc2)c2ccccc2n1CC(N)=O | -145 |
| CN(CC1(O)CCCN(Cc2cccc(F)c2F)C1=O)C1CCCCC1 (configuration not stated) | -11.1 |
| Cc1ccsc1[C@@H]1CCN(C(=O)CCC(=O)c2ccccc2)C[C@H]1O | 3.52 |
| O=c1[nH]c2cc3c(cc2cc1CN1CCCC1c1ccccn1)OCO3 (configuration not stated) | -4.5 |
| CCn1c(C)nnc1SCCn1cc(-c2ncc[nH]2)nn1 | -6.99 |
| CCOCC(=O)N1Cc2cnc(-c3ccccc3)nc2C1 | -1.08 |
| CN(CCC1CCCCO1)c1nncc(-c2ccccc2)n1 (configuration not stated) | 1.37 |
| COCCNS(=O)(=O)c1cccc2c1CN(C(=O)c1cc(C)on1)CC2 | 1.63 |
| CC1CCCCN1C1CN(c2nc(C3CCCC3)nc3c2cnn3C)C1 (configuration not stated) | -0.699 |
| O=C(c1ccccc1-c1nc[nH]n1)N1CCOC(C(F)(F)F)C1 (configuration not stated) | -0.359 |
| Cc1ccc(Cl)c(CN2CCC3(CC2)C(C(=O)O)CC(=O)N3C)c1F (configuration not stated) | 2.64 |

| SMILES | cytotoxicity at 10 µM [%] |
| --- | --- |
| O=C(NCCN1CCCCCC1)c1coc(COc2ccc(F)cc2)n1 | -4.07 |
| CCOCCn1c(=O)n(CCC=C(C)C)c2cc(C(=O)O)cnc21 | -2.85 |
| CC(C)N1CCCC2(CCN(C(=O)CCCn3ccnc3)C2)C1=O (configuration not stated) | -6.43 |
| Cc1[nH]c(=O)[nH]c(=O)c1CN1CCCC(CCc2c(F)cccc2F)C1 (configuration not stated) | -7.32 |
| COc1ccc2c(c1)CCN(CCC(=O)NC1CCCCC1)CC2 | -11.4 |
| CN(C)c1nc2c(c(=O)[nH]1)CCN(C(=O)c1cccc3nccnc13)C2 | -10.7 |
| CNc1cncc(C2CCCN2C(=O)c2ccc3oc(C)cc3c2)n1 (configuration not stated) | 4.52 |
| CS(=O)(=O)NCCC(=O)Nc1cnn(-c2ccccc2Cl)c1 | -0.0414 |
| O=C(CN1CCCC1c1noc(C2CC2)n1)NCCc1ccsc1 (configuration not stated) | 2.82 |
| Cc1ccc(NC2CCN(C(=O)CCc3c(C)noc3C)CC2)nn1 | -11.4 |
| Cc1nc(CN2CCC(N(C)Cc3nnc(C4CC4)n3C)C2)cs1 (configuration not stated) | -10.7 |
| Cc1nn(C)c(Cl)c1C1CCCN1C(=O)c1ccc2c(c1)COC2 (configuration not stated) | -16.1 |
| COc1ccccc1CNC(C)c1ccc2[nH]c(=O)[nH]c2c1 (configuration not stated) | -18 |
| CC(C)c1nnc2n1CCN(C(=O)c1cc(Cl)c[nH]1)C2 | -11.4 |
| Cc1ccc(C(=O)N2CCCN(Cc3cccs3)CC2)n1C | -0.926 |
| CN(Cc1ccsc1)C(=O)c1ccc2c(c1)NC(=O)CO2 | -12.8 |
| CCc1nc2n(n1)CC(NCCC(=O)Nc1cc(C)on1)CC2 (configuration not stated) | -10 |
| N#Cc1ccc(OCC(O)CN2CCC(c3ccn[nH]3)CC2)cc1 (configuration not stated) | -3.33 |
| COCCOc1cccc(CNCC2CN(C)CCO2)c1 (configuration not stated) | -14.8 |
| Fc1cccc(-c2nc(CN3CCCC3Cn3cncn3)co2)c1 (configuration not stated) | -5.61 |
| O=C(NCc1cccnc1N1CCCCC1)c1cccs1 | -4.43 |
| O=C(NCc1cc[nH]n1)NCC(O)c1ccccc1F (configuration not stated) | -17.1 |
| CC(Cn1ccnc1)NC(=O)N(C)Cc1ccc2c(c1)OCO2 (configuration not stated) | -16.1 |

| SMILES | cytotoxicity at 10 µM [%] |
| --- | --- |
| COCCN1CCN(Cc2cccc(C(=O)N(C)C)c2)CC1 | -6.79 |
| O=C(CN1CCCC(Cn2cncn2)C1)NCCCc1ccccc1 (configuration not stated) | -10.7 |
| Cc1ccccc1-c1noc(CN2CCc3nn(C)c(=O)cc3C2)n1 | -12.5 |
| O=C(COc1cccc(Cl)c1)N1CCOCC1c1ncon1 (configuration not stated) | -12.3 |
| Cc1csc(N2CCCN(C(=O)CCNc3ncccn3)CC2)n1 | -10.5 |
| CC(C)(C)OC(=O)NCCNC(=O)c1ccc(-c2ccco2)[nH]c1=O | -13.1 |
| O=C(c1ccc2c(c1)OCCCO2)N1CCCC(n2cccn2)C1 (configuration not stated) | -15.6 |
| CC(NC(=O)Nc1cccnc1N1CCCC1)c1ccncc1 (configuration not stated) | -19.3 |
| Cc1ccc(N2CCCC(NCc3ccc4c(c3)CCO4)C2)nn1 (configuration not stated) | -16.1 |
| N#CCc1ccc(OCC(=O)N2CCCC(n3cccn3)C2)cc1 (configuration not stated) | -4 |
| Cc1noc(C(C)C)c1C(=O)NCC(c1ccsc1)N(C)C (configuration not stated) | -5.18 |
| CCS(=O)(=O)N(C)CC(=O)Nc1ccc(Br)cn1 | -0.0481 |
| Cc1cc(NC(=O)CN2CCCC2c2noc(C(C)C)n2)n(C)n1 (configuration not stated) | 4.64 |
| O=C(c1cc(F)ccc1F)C1CCN(C(=O)c2ccccn2)CC1 | 2.6 |
| Cc1ccc(N2CCC3(CC2)COCCN(c2nccs2)C3)nn1 | -107 |
| CO[C@@H]1CCN(Cc2cnn(C)c2)[C@@H]2CN(Cc3ccco3)C[C@@H]21 | -12.5 |
| CCO[C@H]1CN(CC2CC2)[C@@H]2CCCO[C@H]12 | -105 |
| CN1CCC2(CCN(Cc3nccs3)CC2)C1=O | -3.03 |
| c1ccc(-c2ccc3nc(C4CCN(CC5CC5)CC4)nn3c2)cc1 | -7.32 |
| CN(C)CCNC(=O)[C@H]1C[C@H]2CN(C(=O)NC3CCCC3)C[C@@H]1O2 | -4.2 |
